Sampled rows, rich in hits. Any-hit rate of the full collection: about 3.4%.
IMP-1 inh – blocks Pseudomonas aeruginosa IMP-1 metallo-beta-lactamase | purified IMP-1, nitrocefin hydrolysis, epi-absorbance fluorescence | inhibition, % at 5.6 µM | 290,000 tested, 0.45% active | AID 1556;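 active = inhibition above the mean plus 3 SD of all compounds in the same screening run, cut at about 4.5% in these data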;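 note: 0% = IMP-1 with DMSO and 100% = DMSO wells lacking enzyme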
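Test system: recombinant IMP-1 enzyme, purified / Medium: HEPES buffer pH 7.1 with ZnSO4 and Brij 35 / Doses: single dose, 5.6 µM / Times: 25 °C, 15 min preincubation, 25 min reaction / Detection: Epi-absorbance via hydrolysed-nitrocefin quenching of white-plate fluorescence, 480/530 nm, EDTA stop / Evaluation: percent inhibition from optical density relative to buffer-blank wells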
ANO1 activ – mouse TMEM16A channel activation, primary screen; Q8BHY3; HEK293 TMEM16A/YFP-H148Q/I152L, iodide quench fluorescence; hits give low values; B-score at 10 µM; 340,000 tested, 0.3% active;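 active = fluorescence-ratio B-score plate-corrected deviation score at least 3 library SD below zero, with starting fluorescence score within 5 deviations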;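 note: channel opened by trigger with iodide after compound preincubation; score built on the fluorescence ratio of max minus min over baseline; more negative score means more quench and so TMEM16A activation or potentiation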
CHT block – inhibitors of human choline transporter CHT; Q9GZV3; CHT-expressing cells, membrane potential dye, choline response; hits give low values; B-score at 10 µM; 310,000 tested, 0.86% active; AID 488975;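 active = B-score over 3 SD under the library average, and starting fluorescence ratio not unusually high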;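 note: choline stimulus applied at its EC90 after an EC20 pre-addition; B-score computed on integrated fluorescence ratio after choline addition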
ANO1 block – inhibitors of mouse TMEM16A calcium-activated chloride channel | HEK293 TMEM16A/YFP iodide influx fluorescence, ionomycin | normalized B-score (activity score, 25-100; higher = stronger inhibition) at 10 µM | AID 588511 | 310,000 tested, 1.2% active | Q8BHY3;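 active = ratio plate-corrected score three or more library SD toward inhibition, starting fluorescence score within five deviations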;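 note: score derived from kinetic fluorescence span divided by baseline fluorescence per well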
VIM-2 inh – inhibitors of Pseudomonas aeruginosa VIM-2 metallo-beta-lactamase | purified VIM-2, nitrocefin hydrolysis, epi-absorbance fluorescence | inhibition, % at 5.6 µM | 290,000 tested, 0.89% active | AID 1527;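 active = inhibition above the mean of all tested compounds plus 3 SD, cutoff set per screening run, cut at about 7.5% in these data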;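 note: red hydrolysis product quenches plate fluorescence so inhibitors raise well fluorescence; 0% = enzyme with DMSO and 100% = DMSO without enzyme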
CHT allo act – allosteric activators of human choline transporter CHT; 310,000 tested, 0.49% active; Q9GZV3; CHT-expressing cells, membrane potential dye, choline EC20; hits give high values; LV-AA mutant CHT in HEK293 cells; B-score at 10 µM;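 active = initial fluorescence not abnormally high and integrated response B-score, plate-corrected, over 3 SD above library mean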
TMEM16A reconf – TMEM16A (mouse) chloride channel inhibition, re-confirmation | shares compounds with ANO1 block | HEK293 TMEM16A/YFP-H148Q, iodide quench fluorescence; ionomycin added to raise cell calcium | inhibition, % at 10 µM | 2,300 tested, 39% active | AID 652189;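 active = mean duplicate percent inhibition, scaled so buffer wells are 0 and the reference blocker 100, over three buffer SD above buffer mean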
HEK293 Ca mobil – counter-screen for TMEM16A inhibitors: effect on calcium mobilization; 2,300 tested, 2% active; TMEM16A/YFP HEK293, Fluo4 calcium mobilization; calcium response (% of ionomycin), % at 10 µM; AID 652231; shares compounds with ANO1 block;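 active = duplicate-averaged calcium signal over 20% of the ionomycin maximum, relative to buffer baseline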;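 note: each well's signal is peak minus trough fluorescence divided by its pre-addition baseline; 0% = buffer wells and 100% = ionomycin wells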
Parental YFP cnt – acts in parental YFP-HEK293 cells lacking TMEM16A, counter-screen; shares compounds with ANO1 block; iodide YFP quench, ionomycin; YFP ratio F(max-min)/F0 at 10 µM; 2,300 tested, under 10 active; AID 652233;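 active = yellow fluorescent protein signal ratio exceeding the buffer control mean by over 5 SD of those controls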;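 note: ratio is mean of duplicate wells from kinetic YFP trace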
ClC-1 inh – rat ClC-1 inhibition, TMEM16A specificity screen; ratio percent, % at 10 µM; CHO ClC-1-YFP, iodide influx fluorescence quench; iodide control reads 0, buffer control 100; 2,300 tested, under 10 active; shares compounds with ANO1 block; AID 652236;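 active = duplicate-mean ratio percent above the mean of iodide-only control wells, which defines zero, plus 5 of their SD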;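 note: higher percent means stronger block of ClC-1 iodide influx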
Target sequence (P35524 whole entry, looked up): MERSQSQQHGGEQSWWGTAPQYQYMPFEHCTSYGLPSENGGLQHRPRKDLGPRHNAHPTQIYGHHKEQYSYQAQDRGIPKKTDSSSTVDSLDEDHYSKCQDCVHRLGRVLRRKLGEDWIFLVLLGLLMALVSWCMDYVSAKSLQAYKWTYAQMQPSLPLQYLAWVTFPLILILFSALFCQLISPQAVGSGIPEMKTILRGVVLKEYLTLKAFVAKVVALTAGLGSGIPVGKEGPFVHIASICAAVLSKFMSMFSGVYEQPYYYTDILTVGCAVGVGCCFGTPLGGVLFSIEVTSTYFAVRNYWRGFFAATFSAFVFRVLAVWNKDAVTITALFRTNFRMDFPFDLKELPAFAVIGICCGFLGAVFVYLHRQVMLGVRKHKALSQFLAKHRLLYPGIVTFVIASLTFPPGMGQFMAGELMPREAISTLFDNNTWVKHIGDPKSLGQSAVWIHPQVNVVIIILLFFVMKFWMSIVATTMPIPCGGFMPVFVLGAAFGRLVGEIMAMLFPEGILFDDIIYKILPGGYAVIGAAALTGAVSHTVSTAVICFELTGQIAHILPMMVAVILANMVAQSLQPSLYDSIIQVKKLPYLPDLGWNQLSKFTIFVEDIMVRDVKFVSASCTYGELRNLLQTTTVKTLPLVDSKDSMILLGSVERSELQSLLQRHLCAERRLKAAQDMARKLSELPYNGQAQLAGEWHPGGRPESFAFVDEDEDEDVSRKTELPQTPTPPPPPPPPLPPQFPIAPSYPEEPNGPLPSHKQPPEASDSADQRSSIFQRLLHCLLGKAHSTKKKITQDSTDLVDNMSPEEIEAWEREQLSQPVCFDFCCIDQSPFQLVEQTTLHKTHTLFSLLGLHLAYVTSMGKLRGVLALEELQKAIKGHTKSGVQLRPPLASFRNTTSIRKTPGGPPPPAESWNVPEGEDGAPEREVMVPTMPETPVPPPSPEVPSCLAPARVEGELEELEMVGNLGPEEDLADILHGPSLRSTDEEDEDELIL
Numbers without * were called inactive.

Screening CSc1cccc(N2CC(C(=O)N3CCN(S(=O)(=O)c4ccccc4Cl)CC3)CC2=O)c1 (configuration not stated) returned ANO1 activ inactive.
Screening COc1cccc2c1OC[C@@H](CO)[C@H]2N(C)C(=O)Nc1ccc(Cl)cc1Cl returned IMP-1 inh -3, ANO1 activ inactive, CHT block inactive, ANO1 block inactive, VIM-2 inh -2, CHT allo act inactive, TMEM16A reconf inactive, HEK293 Ca mobil inactive, Parental YFP cnt -1.1 and ClC-1 inh -11.
O=C(Cn1cnc2ccccc21)Nc1ccc(SC(F)F)cc1 was read as IMP-1 inh -5, ANO1 activ inactive, CHT block inactive, ANO1 block 25*, VIM-2 inh -5, CHT allo act inactive, TMEM16A reconf 20%*, HEK293 Ca mobil inactive, Parental YFP cnt -0.9 and ClC-1 inh -20.
Screening CSc1ccccc1C(=O)NCC1CCCO1 (configuration not stated) returned IMP-1 inh 1, ANO1 activ inactive, CHT block inactive, ANO1 block 100*, VIM-2 inh 0, CHT allo act inactive, TMEM16A reconf inactive, HEK293 Ca mobil inactive, Parental YFP cnt -0.99 and ClC-1 inh -12.
`Cc1cc(OCC(=O)Nc2ccc(Br)cc2)cc2c1C(=O)CC(C)(C)O2` gave IMP-1 inh -2, ANO1 activ inactive, CHT block inactive, ANO1 block 100*, VIM-2 inh -1, CHT allo act inactive, TMEM16A reconf 22%*, HEK293 Ca mobil inactive, Parental YFP cnt -0.78 and ClC-1 inh -24.
For CC(=O)Nc1ccc(Oc2cc(C#N)c(C#N)cc2N2CCCCCC2)cc1 the results were IMP-1 inh -6, ANO1 activ inactive, CHT block inactive, ANO1 block 100*, VIM-2 inh -4, CHT allo act inactive, TMEM16A reconf inactive, HEK293 Ca mobil inactive, Parental YFP cnt -1.1 and ClC-1 inh 4.
Cc1nnsc1C(=O)NC1CCCc2c1cnn2-c1ccc(C(C)(C)C)cc1 (configuration not stated) was read as IMP-1 inh -2, ANO1 activ inactive, CHT block inactive, ANO1 block 25*, VIM-2 inh -3, CHT allo act inactive, TMEM16A reconf 20%*, HEK293 Ca mobil inactive, Parental YFP cnt -1.2 and ClC-1 inh -14.
For COCCn1c(C)cc(C(=O)CSc2ncn[nH]2)c1C the results were IMP-1 inh -3, ANO1 activ inactive, CHT block inactive, ANO1 block 100*, VIM-2 inh -2, CHT allo act inactive, TMEM16A reconf inactive, HEK293 Ca mobil inactive, Parental YFP cnt -1.1 and ClC-1 inh -7.
`CC(=O)NS(=O)(=O)c1ccc(NC(=O)c2ccccc2F)cc1` gave IMP-1 inh -1, ANO1 activ inactive, CHT block inactive, ANO1 block 25*, VIM-2 inh 0, CHT allo act inactive, TMEM16A reconf inactive, HEK293 Ca mobil inactive, Parental YFP cnt -0.85 and ClC-1 inh -3.
CCn1c(=O)c2c(nc(SCC(=O)Nc3ccccc3)n2C)n(C)c1=O was read as IMP-1 inh -5, ANO1 activ inactive, CHT block inactive, ANO1 block inactive, VIM-2 inh -4 and CHT allo act inactive.
`O=Cc1ccc(C(=O)OCC(=O)NCc2ccco2)cc1` gave ANO1 activ inactive.
Screening CC1(C)S[C@@H]2[C@H](NC(=O)[C@H](N)c3ccccc3)C(=O)N2[C@H]1C(=O)OC1OC(=O)c2ccccc21 (some centres not stated) returned ANO1 activ inactive, CHT block inactive, ANO1 block inactive and CHT allo act inactive.
Screening CC(C)OCCCNC1=C(Cl)C(=O)c2ccccc2C1=O returned IMP-1 inh 0, ANO1 activ inactive, CHT block inactive, ANO1 block inactive, VIM-2 inh 6 and CHT allo act inactive.
Screening COc1ccccc1OCCn1c(SCC(=O)O)nc2ccccc21 returned IMP-1 inh -2, ANO1 activ inactive, CHT block inactive, ANO1 block inactive, VIM-2 inh -3 and CHT allo act inactive.
For CC1(C)CC(=O)C2=C(C1)OC1=C(C(=O)CC(C)(C)C1)C2c1ccc(O)cc1O the results were IMP-1 inh -2, ANO1 activ inactive, CHT block inactive, ANO1 block inactive, VIM-2 inh -2, CHT allo act inactive, TMEM16A reconf inactive, HEK293 Ca mobil inactive, Parental YFP cnt -0.58 and ClC-1 inh -4.
N/C(=N\OC(=O)c1cccc(F)c1)c1ccccc1 was read as IMP-1 inh -2, ANO1 activ inactive, CHT block inactive, ANO1 block 25*, VIM-2 inh 0, CHT allo act inactive, TMEM16A reconf inactive, HEK293 Ca mobil inactive, Parental YFP cnt -0.9 and ClC-1 inh -9.
`Cc1cc(C)n(-c2nc(N(c3ccccc3)c3ccccc3)nc(-n3nc(C)cc3C)n2)n1` gave IMP-1 inh -5, ANO1 activ inactive, CHT block inactive, ANO1 block 100*, VIM-2 inh -4, CHT allo act inactive, TMEM16A reconf 26%*, HEK293 Ca mobil inactive, Parental YFP cnt -0.99 and ClC-1 inh -19.
Cc1ccc(Cl)cc1NC(=S)N/N=C/c1cccc2ccccc12 was read as IMP-1 inh -4, ANO1 activ inactive, CHT block inactive, ANO1 block inactive, VIM-2 inh -6 and CHT allo act inactive.
Screening Cc1ccc(Cn2c(=N)c(C(=O)NC3CCCCC3)cc3c(=O)n4ccccc4nc32)cc1 returned IMP-1 inh -2, ANO1 activ inactive, CHT block inactive, ANO1 block inactive, VIM-2 inh 2 and CHT allo act inactive.
`COCc1ccc(C(=O)N2CCCC(N(C)CCc3ccc(OC)c(OC)c3)C2)s1` (configuration not stated) gave IMP-1 inh -1, ANO1 activ inactive, CHT block inactive, ANO1 block inactive, VIM-2 inh -3 and CHT allo act inactive.
